This is a sample that favours compounds with a hit; in the whole collection about 3% have one here.
TRPC4 PAM = TRPC4 (mouse) allosteric potentiation | Q9QUQ5 | HEK293 TRPC4beta/mu-opioid, DAMGO EC20, Fluo-4 Ca2+ flux; stronger effect = higher value | B-score at 10 µM | 310,000 compounds, 0.42% hits | AID 2227;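 active = B-score of calcium response area above 5 SD of library B-scores, with initial fluorescence ratio within 5 SD of library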;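 also: B-score of integrated fluorescence ratio over time as area under calcium response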
TRPC6 inh = inhibitors of mouse TRPC6 channel | Q61143 | HEK293-TRPC6, membrane potential dye, ACh-evoked depolarization; stronger effect = lower value | B-score at 10 µM | 310,000 compounds, 1.1% hits | AID 2553;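 active = B-score under library mean minus 3 SD, initial fluorescence not abnormally high, positive integrated signal ratio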;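 also: B-score derived from integrated fluorescence ratio over the kinetic read; more negative B-score means stronger inhibition of depolarization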
Target sequence (Q61143 whole entry, looked up): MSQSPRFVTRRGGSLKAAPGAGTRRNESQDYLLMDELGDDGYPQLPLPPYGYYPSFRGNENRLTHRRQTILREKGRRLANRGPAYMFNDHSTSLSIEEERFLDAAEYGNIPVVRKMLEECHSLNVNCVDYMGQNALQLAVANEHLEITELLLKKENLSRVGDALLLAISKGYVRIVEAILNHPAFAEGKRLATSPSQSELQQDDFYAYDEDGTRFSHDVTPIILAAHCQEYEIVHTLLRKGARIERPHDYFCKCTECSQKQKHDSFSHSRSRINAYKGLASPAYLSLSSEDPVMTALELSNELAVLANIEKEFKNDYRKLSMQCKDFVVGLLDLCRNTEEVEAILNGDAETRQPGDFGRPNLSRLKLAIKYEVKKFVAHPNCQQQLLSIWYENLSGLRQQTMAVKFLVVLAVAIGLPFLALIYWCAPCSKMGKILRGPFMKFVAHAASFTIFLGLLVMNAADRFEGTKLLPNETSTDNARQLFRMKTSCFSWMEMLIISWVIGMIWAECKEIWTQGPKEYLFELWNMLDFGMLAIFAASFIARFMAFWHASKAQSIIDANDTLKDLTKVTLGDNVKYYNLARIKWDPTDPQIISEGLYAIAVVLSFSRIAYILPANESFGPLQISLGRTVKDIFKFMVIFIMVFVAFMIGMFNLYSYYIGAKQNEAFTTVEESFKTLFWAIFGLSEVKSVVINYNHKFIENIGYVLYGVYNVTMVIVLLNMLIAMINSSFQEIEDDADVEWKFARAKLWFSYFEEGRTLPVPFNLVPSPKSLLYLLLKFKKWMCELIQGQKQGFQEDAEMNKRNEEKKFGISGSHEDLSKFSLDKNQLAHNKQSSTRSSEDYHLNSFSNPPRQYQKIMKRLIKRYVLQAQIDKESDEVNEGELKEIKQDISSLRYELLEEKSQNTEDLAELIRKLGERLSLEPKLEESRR
TRPC4 act = activators of mouse TRPC4 channel; Q9QUQ5; HEK293 TRPC4beta/mu-opioid, Fluo4 calcium fluorescence; stronger effect = higher value; B-score at 10 µM; 310,000 compounds, 0.49% hits;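 active = B-score above 5 SD of library B-scores, and initial fluorescence ratio not above library mean plus 5 SD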;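 also: positive B-score marks a calcium rise read as TRPC4 activation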
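Assay system – TRPC4beta and mu-opioid receptor HEK293 stable cells · Measured by – Fluo4 fluorescence, kinetic · Schedule – dye loading 45 min room temperature, 110 s kinetic read · Read-out – B-scored integrated calcium fluorescence ratio · Controls – buffer and maximal DAMGO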
Kir21 block = Kir2.1 (mouse) channel inhibition | P35561 | B-score at 10 µM | AID 1672 | HEK293-Kir2.1, FluxOR thallium flux fluorescence; stronger effect = lower value | 310,000 compounds, 0.85% hits;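 active = fluorescence ratio B-score at or below minus 3 SD of library scores, with starting-brightness B-score within 2 SD, cut at about -4.2 in these data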;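 also: channel flux triggered by added potassium and thallium sulfate stimulus; B-score of peak minus minimum fluorescence over baseline after thallium stimulus; more negative B-score means stronger Kir2.1 block with less thallium influx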
TRPC6 activator = mouse TRPC6 channel activation; AID 2550; 310,000 compounds, 0.13% hits; B-score at 10 µM; Q61143; HEK293-TRPC6 membrane potential dye fluorescence; stronger effect = higher value;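 active = B-score of the integrated fluorescence ratio above library mean plus 3 SD, and starting fluorescence ratio within library mean plus 5 SD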;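 also: higher score means more depolarization so channel activation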
TRPC4 block = inhibitors of mouse TRPC4 channel; 300,000 compounds, 0.39% hits; HEK293 TRPC4beta/mu-opioid, DAMGO-evoked Fluo4 calcium flux; stronger effect = lower value; AID 2247; B-score at 10 µM;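 active = B-score over 3 SD under the library average, no early fluorescence shift, positive overall ratio signal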
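Material: HEK293 cells with stable TRPC4beta plus mu-opioid receptor expression; probe or stimulus: DAMGO in two steps, submaximal then maximal; technique: Fluo4 calcium fluorescence by kinetic imaging, 5 s 1 Hz baseline; measure: integrated fluorescence ratio relative to baseline, converted to per-well B score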
* hit, by the source's call; i = inactive.

SMILES	TRPC4 PAM	TRPC6 inh	TRPC4 act	Kir21 block	TRPC6 activator	TRPC4 block
Cc1cc(C)c(C)c(S(=O)(=O)N2CCSCC2)c1C	i	i	i	-4.5*	i	i
COc1cc(CNCCc2ccccc2)cc(Cl)c1OCc1ccccc1	i	i	i	-13*	i	i
C=CCNC(=O)C1COc2ccccc2O1 (stereo unspecified)	i	i	i	-1.6	i	i
COc1cc(=O)n2c(-c3ccccc3)csc2n1	i	i	i	0.03	i	-7*
O=C(CCS(=O)(=O)c1ccc(Cl)cc1)N1CCCc2ccccc21	i	i	i	-4.8*	i	i
Cc1ccc(CN2C3=NCCN3c3ccccc32)cc1	i	i	i	-1.2	i	-6*
CCOc1ccc(-n2c(C)c(C(C)=O)c3cc(O)ccc32)cc1	11*	i	i	-1.3	i	i
O=C(COc1ccc(F)cc1Br)N1CCN(S(=O)(=O)/C=C/c2ccccc2)CC1	12*	i	i	1.1	i	i
C=CCN(C(=O)c1ccccn1)C(C(=O)NCc1ccccc1)c1ccccc1F (stereo unspecified)	i	i	i	0.13	i	i
CC(O)[C@H]1CNCCN1CCc1cccc(F)c1 (stereo partly specified)	i	i	i	-2.3	i	i
CCCc1cc(C(=O)N/N=C/c2cccn2C)cs1	i	i	i	-0.41	i	i
Cc1cc(N2CCOCC2)nc2ccc(NC(=O)CCC(=O)N3CCN(c4cccc(C(F)(F)F)c4)CC3)cc12	i	i	i	-0.94	i	i
OCc1cn(-c2ccccc2)nc1-c1ccc(Br)cc1	i	i	i	0	i	i
CC1OC(O[C@H]2CC[C@]3(C)C4C=C[C@]56OC[C@@]7(CC[C@@H](C)[C@H](C)C75)[C@H](O)C[C@@]6(C)[C@]4(C)CC[C@H]3C2(C)C)C(OC2OC(CO)C(O)C(O)C2OC2OCC(O)C(O)C2O)C(O)C1O (stereo partly specified)	11*	i	356*	-11	13*	i
COc1cc(CNCc2cccs2)ccc1OCc1ccccc1	i	i	i	-3	i	i
CC(Nc1ccc(Cl)cc1)c1cc(Cl)ccc1O (stereo unspecified)	i	i	i	-5.8*	i	i
O=C(CCS(=O)(=O)c1ccc(Br)s1)NC1CCCCCC1	i	i	i	-11*	i	i
COCCN(C(=O)CSc1nnc(-c2ccc(C(C)(C)C)cc2)n1N)c1c(N)n(CC(C)C)c(=O)[nH]c1=O	i	i	i	0.06	i	i
Cc1onc(-c2ccccc2)c1C(=O)NNC(=S)NC(=O)/C=C/c1cccs1	i	i	52*	-1.6	i	i
N#Cc1c2c(c(NCCN3CCOCC3)n3c1nc1ccccc13)CCCC2	i	i	i	-1	i	i
O=C(c1coc2ccc(O)c(CN3CCOCC3)c12)C1CC1	i	i	i	0	i	i
CCCN1C(=O)c2[nH]nc(-c3cc(Cl)c(C)cc3O)c2C1c1ccc(O)c(OC)c1 (stereo unspecified)	11*	i	i	1.6	i	i
O=c1[nH][nH]cc1C=NCc1cccc(C(F)(F)F)c1	i	i	i	0.18	i	i
CC1CCCN(C(=O)CCNS(=O)(=O)c2ccc3c(c2)c(=O)n(C)c(=O)n3C)C1 (stereo unspecified)	i	i	i	-1.8	i	i
O=C(c1ccccc1)c1ccc(OCC(O)CNCc2cccc(Cl)c2)cc1 (stereo unspecified)	i	i	i	-8.4*	i	i
SMILES	TRPC4 PAM	TRPC6 inh	TRPC4 act	Kir21 block	TRPC6 activator	TRPC4 block
COc1ccc(-n2c(CN3CCC(C(N)=O)CC3)nc3ccc([N+](=O)[O-])cc3c2=O)c(OC)c1	i	i	i	-0.55	i	i
CC(C)(C)C(=O)NC(=S)NNC(=O)c1sc2ccccc2c1Cl	i	i	256*	2.1	i	i
Clc1c2c(nc3ccccc13)CCC2	i	i	i	-1.2	i	i
COC(=O)c1[nH]c2ccc(C)cc2c1NS(=O)(=O)c1ccc(F)c(C)c1	i	i	i	-0.21	i	i
CNCCOc1ccc(Cl)c(Cl)c1	40*	i	75*	-0.47	i	i
COCCNc1c2c(nc3c(-c4ccccc4)c(C)nn13)CCC2	i	i	i	-0.72	i	i
CCOc1ccc(Cl)cc1CNCCCSc1nc(C)cc(C)n1	i	i	i	-6.6*	i	i
COc1cc(CNCCO)cc(Br)c1OCc1ccccc1Cl	i	i	i	-13*	i	i
O=C(C1CCCN(Cc2ccccc2F)C1)N1CCCCC1 (stereo unspecified)	i	i	i	-1.4	i	i
O=C(CNC(=O)c1ccccc1)OCc1nnc(-c2ccccc2)o1	i	i	i	-0.23	i	i
CCCNc1nc2ccccc2n2c(C)nnc12	i	i	i	0.06	i	-6*
O=c1c(Cc2ccc(F)cc2)c(O)ccn1CCc1cnc[nH]1	i	i	108*	-0.67	i	i
COc1ccccc1OCCn1ccnc1	i	i	i	0.75	i	i
Cc1cc2oc(=O)cc(CN(C)Cc3ccccc3F)c2cc1Cl	i	i	i	-4.3*	i	i
COc1cc(C(=O)N(CCc2ccccc2)C2=CC3CCC(C2)N3C)cc(OC)c1OC (stereo unspecified)	i	i	i	-1.1	i	-7*
COC(=O)c1ccc(OCC(O)CNC2CCCC2)cc1 (stereo unspecified)	i	i	i	-2.3	i	i
COC(=O)c1ccc(CN(c2ccccc2Cl)S(C)(=O)=O)cc1	i	i	i	0.62	i	i
COc1ccc(S(=O)(=O)CCC(=O)N2c3ccccc3CC2C)cc1 (stereo unspecified)	i	i	i	-4.6*	i	i
O=S(=O)(NCc1ccc(Cl)cc1)c1cccc2cccnc12	i	i	i	-4.5*	i	i
CC/C(=N\NC(=O)CCC(=O)NCc1ccccc1)c1ccc(O)cc1	i	i	i	-1.2	i	i
Cn1cc(CNCC2CCCO2)c(-c2ccc(Oc3ccccc3)cc2)n1 (stereo unspecified)	i	i	i	-1.3	i	-7*
Cc1csc(NC(=O)CCCC(=O)c2ccccc2)n1	i	i	i	-0.04	i	i
CC1=NNC(=O)C1C(c1ccc(F)cc1)C(C#N)C#N (stereo unspecified)	i	i	i	-4.3*	i	i

Bioassay records as filed in PubChem.
